From PMC9643332 (Bioorganic Chemistry, 2022)
Entries after “also recorded” stand apart in the source; their conditions may differ.

Experiments:
SARS-CoV-2 3CL^pro [1] = molecular target: T1, SARS-CoV-2 3CL^pro (Severe acute respiratory syndrome coronavirus 2, UniProt P0DTD1); assay: biochemical; format: biochemical; conditions: for inhibition at 100 µM: read-out: inhibition against SARS-CoV-2 3CLpro
HCoV-229E 3CL^pro = HCoV-229E 3CL^pro (Human coronavirus 229E, UniProt P0C6X1); assay: biochemical
SARS-CoV-2 3CL^pro [2] = molecular target: T1, SARS-CoV-2 3CL^pro; assay: Fluorescence quenching assay; format: binding; conditions: 3 μM 3CLpro
SARS-CoV-2 3CL^pro [3] = molecular target: T1, SARS-CoV-2 3CL^pro; format: biochemical
SARS-CoV-2 3CL^pro [4] = molecular target: T1, SARS-CoV-2 3CL^pro; assay: Enzymatic inhibition assay in the presence of DTT or GSH; format: biochemical; conditions: 10 μM compound
Summary of the method: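 The thiol-dependence FRET assay preincubated SARS-CoV-2 3CLpro with test compound in reaction buffer (0.1 M PBS, 1 mM EDTA, pH 7.4), with 4 mM DTT or 1 mM GSH, or without either.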

SARS-CoV-2 3CL^pro [5] = molecular target: T1, SARS-CoV-2 3CL^pro; assay: CD spectroscopy, secondary structure content by CDNN; conditions: 20 μM 3CLpro
[6] = molecular target: T2, human chymotrypsin C (CTRC) (Homo sapiens, UniProt Q99895); assay: Human protease selectivity: CTRC inhibition; format: biochemical; conditions: 0, 1, 10, 100 μM
T2 sequence (Q99895 30-268): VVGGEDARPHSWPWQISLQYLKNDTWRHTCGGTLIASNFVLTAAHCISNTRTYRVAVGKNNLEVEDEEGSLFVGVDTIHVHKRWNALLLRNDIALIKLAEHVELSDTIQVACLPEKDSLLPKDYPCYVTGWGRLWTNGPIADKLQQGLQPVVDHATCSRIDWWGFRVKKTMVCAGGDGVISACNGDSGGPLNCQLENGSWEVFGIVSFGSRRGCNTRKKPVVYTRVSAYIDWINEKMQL

[7] = molecular target: Dipeptidyl peptidase IV (DPP-IV) (Homo sapiens, UniProt P27487); assay: Human protease selectivity: DPP-IV inhibition in human plasma with GP-BAN probe; format: biochemical; conditions: 0, 1, 10, 100 μM
Summary of the method: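 Human plasma served as the DPP-IV source and was incubated 1 h with test compound at 0, 1, 10 or 100 μM in 0.1 M PBS, pH 7.4, 1 mM EDTA. Adding the DPP-IV-selective fluorogenic probe at 100 µM started the reaction. Fluorescence (ex 430 nm, em 535 nm) was read immediately over 20 min.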

SARS-CoV-2 = conditions: Huh7-ACE2, HeLa-ACE2 and A549-ACE2 cells; in the micromolar range, similar to Remdesivir; cited from earlier work

Dipeptidyl peptidase IV (DPP-IV), sequence (P27487 39-766): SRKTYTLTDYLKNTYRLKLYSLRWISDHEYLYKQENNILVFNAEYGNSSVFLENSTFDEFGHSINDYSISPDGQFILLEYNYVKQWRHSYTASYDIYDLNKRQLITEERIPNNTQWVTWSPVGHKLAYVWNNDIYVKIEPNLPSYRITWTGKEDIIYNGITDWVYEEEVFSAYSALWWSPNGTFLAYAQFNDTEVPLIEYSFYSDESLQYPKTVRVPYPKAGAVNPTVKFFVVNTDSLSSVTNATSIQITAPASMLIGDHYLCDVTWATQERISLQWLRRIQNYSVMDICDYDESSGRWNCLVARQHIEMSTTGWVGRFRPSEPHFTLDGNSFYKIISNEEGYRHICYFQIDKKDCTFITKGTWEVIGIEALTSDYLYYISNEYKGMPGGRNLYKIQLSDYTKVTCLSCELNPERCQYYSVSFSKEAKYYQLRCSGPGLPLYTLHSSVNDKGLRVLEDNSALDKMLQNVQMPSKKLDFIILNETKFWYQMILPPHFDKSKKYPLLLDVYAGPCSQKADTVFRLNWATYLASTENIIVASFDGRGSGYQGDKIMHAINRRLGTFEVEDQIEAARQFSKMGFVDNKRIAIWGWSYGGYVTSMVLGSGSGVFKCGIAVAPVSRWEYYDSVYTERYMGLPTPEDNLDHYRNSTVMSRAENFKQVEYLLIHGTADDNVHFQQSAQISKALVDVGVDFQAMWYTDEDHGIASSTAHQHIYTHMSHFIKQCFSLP
HCoV-229E 3CL^pro, sequence (P0C6X1 2966-3267): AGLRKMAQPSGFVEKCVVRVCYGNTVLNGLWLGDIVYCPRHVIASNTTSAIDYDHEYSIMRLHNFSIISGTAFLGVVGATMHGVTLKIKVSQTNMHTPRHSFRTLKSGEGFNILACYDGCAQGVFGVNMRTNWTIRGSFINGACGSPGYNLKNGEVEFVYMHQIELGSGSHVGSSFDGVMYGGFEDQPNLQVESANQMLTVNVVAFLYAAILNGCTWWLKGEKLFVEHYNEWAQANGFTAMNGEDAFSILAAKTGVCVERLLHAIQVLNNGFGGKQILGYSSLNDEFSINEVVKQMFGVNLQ

CCCCCCCCCCCCCCCC[N+](C)(C)Cc1ccccc1 [Cetalkonium chloride]
IC50 (SARS-CoV-2 3CL^pro [1]): 3.5 ± 0.47 µM
inhibition at 100 µM (SARS-CoV-2 3CL^pro [1]): > 90%

CCCCCCCCCCCCCCCC[N+](C)(C)C [Cetrimonium bromide]
IC50 (SARS-CoV-2 3CL^pro [1]): 12.8 ± 0.63 µM
inhibition of protease activity in primary screening (SARS-CoV-2 3CL^pro [1]): significantly inhibit

C[N+](C)(C)CCCCCCCCCC[N+](C)(C)C [Decamethonium bromide]
IC50 (SARS-CoV-2 3CL^pro [1]): > 100 µM
inhibition against SARS-CoV-2 3CLpro (SARS-CoV-2 3CL^pro [1]; 100 µM): no inhibitory activity

CCCCCCCCCCCC[N+](C)(C)CCOc1ccccc1 [Domiphen bromide]
IC50 (SARS-CoV-2 3CL^pro [1]): 45.9 ± 16.5 µM
inhibition at 100 µM (SARS-CoV-2 3CL^pro [1]): > 90%

CCCCCCCCOc1ccccc1C(=O)Nc1ccc(C(=O)OCC[N+](C)(CC)CC)cc1 [Otilonium bromide]
IC50 (SARS-CoV-2 3CL^pro [1]): 27.7 ± 0.33 µM
inhibition of protease activity in primary screening (SARS-CoV-2 3CL^pro [1]): significantly inhibit

CCCCCCCCCCCCCCCC[N+](C)(C)CCN(Cc1ccc(OC)cc1)c1ncccn1 [Thonzonium bromide]
inhibition of protease activity in primary screening (SARS-CoV-2 3CL^pro [1]): significantly inhibit
IC50 (HCoV-229E 3CL^pro): 6.47 µM
KSV (Stern-Volmer quenching constant) (SARS-CoV-2 3CL^pro [2]): 39600 L/mol
Kq (bimolecular quenching rate constant) (SARS-CoV-2 3CL^pro [2]; τ0 about 10^-8 s): 3.96e+12 M⁻¹ s⁻¹
type of inhibition (SARS-CoV-2 3CL^pro [3]): non-competitive inhibitor
inhibition against SARS-CoV-2 3CLpro in the presence of GSH (SARS-CoV-2 3CL^pro [4]; 1 mM GSH): potent inhibition
inhibition against SARS-CoV-2 3CLpro in the presence of DTT (SARS-CoV-2 3CL^pro [4]; 4 mM DTT): potent inhibition
Antiparallel (%) (SARS-CoV-2 3CL^pro [5]; 50 μM Thonzonium bromide): 18.60%
Parallel (%) (SARS-CoV-2 3CL^pro [5]; 50 μM Thonzonium bromide): 6.30%
Random coil (%) (SARS-CoV-2 3CL^pro [5]; 50 μM Thonzonium bromide): 30.70%
Total sum (%) (SARS-CoV-2 3CL^pro [5]; 50 μM Thonzonium bromide): 95.40%
α-helix (%) (SARS-CoV-2 3CL^pro [5]; 50 μM Thonzonium bromide): 25.50%
β-turn (%) (SARS-CoV-2 3CL^pro [5]; 50 μM Thonzonium bromide): 14.20%
Antiparallel (%) (SARS-CoV-2 3CL^pro [5]; 100 μM Thonzonium bromide): 22.00%
Parallel (%) (SARS-CoV-2 3CL^pro [5]; 100 μM Thonzonium bromide): 6.20%
Random coil (%) (SARS-CoV-2 3CL^pro [5]; 100 μM Thonzonium bromide): 32.20%
Total sum (%) (SARS-CoV-2 3CL^pro [5]; 100 μM Thonzonium bromide): 96.10%
α-helix (%) (SARS-CoV-2 3CL^pro [5]; 100 μM Thonzonium bromide): 20.20%
β-turn (%) (SARS-CoV-2 3CL^pro [5]; 100 μM Thonzonium bromide): 15.50%
Antiparallel (%) (SARS-CoV-2 3CL^pro [5]; 200 μM Thonzonium bromide): 33.60%
Parallel (%) (SARS-CoV-2 3CL^pro [5]; 200 μM Thonzonium bromide): 6.30%
Random coil (%) (SARS-CoV-2 3CL^pro [5]; 200 μM Thonzonium bromide): 34.00%
Total sum (%) (SARS-CoV-2 3CL^pro [5]; 200 μM Thonzonium bromide): 102.10%
α-helix (%) (SARS-CoV-2 3CL^pro [5]; 200 μM Thonzonium bromide): 12.30%
β-turn (%) (SARS-CoV-2 3CL^pro [5]; 200 μM Thonzonium bromide): 15.90%
inhibitory activity towards CTRC [6]: didn’t exhibit inhibitory activity; also recorded: did not show measurable activity; also recorded: does not inhibit
inhibitory activity towards DPP-IV [7]: didn’t exhibit inhibitory activity; also recorded: did not show measurable activity; also recorded: does not inhibit
antiviral effect against SARS-CoV-2 in cells (SARS-CoV-2): effective against SARS-CoV-2
